Assay results from ChEMBL document CHEMBL4041524, “Synthesis and Characterization of a Novel γ-Aminobutyric Acid Type A (GABAA) Receptor Ligand That Combines Outstanding Metabolic Stability, Pharmacokinetics, and Anxiolytic Efficacy” (J Med Chem, 2016).
pEC50: −log10 of the molar value. Calls of active or inactive are those of the source. No cut-off for these calls is given here.

Columns and labels:
[1] = Total plasma concentration in Sprague-Dawley rat at 10 mg/kg, po measured after 30 mins by LC-MS/MS analysis; assay type: ADME, organism-based
How it was run: (§1)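 Sprague-Dawley rats (n = 3 per time point) were given 10 mg/kg p.o. Total plasma concentrations were taken at 15, 30, 60 and 120 min. Brain levels of the dosed ligand and of the carboxylic acid metabolite were taken at 60 or 120 min.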

Liver [2] = test: Metabolic stability in human liver microsomes assessed as compound remaining at 4 uM measured after 30 mins in presence of NADPH by LC-MS/MS analysis; assay type: ADME, microsome; details: 0.5 h
How it was run: (§2)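 Human, mouse or rat liver microsomes were incubated with compound at 4 μM final for 30 min at 37 °C (n = 1). Percent of parent remaining was quantified by LC-MS/MS.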

[3] = biological target: T1, GABA-A receptor; alpha-3/beta-3/gamma-2 (Homo sapiens, UniProt P18507+P28472+P34903); test: Binding affinity to human GABAA alpha3beta3gamma2 receptor expressed in HEK293 cells assessed as GABA-induced membrane potential change preincubated for 3 mins followed by addition of GABA measured after 3 mins by FLIPR assay; assay type: cell-based
T1 sequence (P18507 whole entry): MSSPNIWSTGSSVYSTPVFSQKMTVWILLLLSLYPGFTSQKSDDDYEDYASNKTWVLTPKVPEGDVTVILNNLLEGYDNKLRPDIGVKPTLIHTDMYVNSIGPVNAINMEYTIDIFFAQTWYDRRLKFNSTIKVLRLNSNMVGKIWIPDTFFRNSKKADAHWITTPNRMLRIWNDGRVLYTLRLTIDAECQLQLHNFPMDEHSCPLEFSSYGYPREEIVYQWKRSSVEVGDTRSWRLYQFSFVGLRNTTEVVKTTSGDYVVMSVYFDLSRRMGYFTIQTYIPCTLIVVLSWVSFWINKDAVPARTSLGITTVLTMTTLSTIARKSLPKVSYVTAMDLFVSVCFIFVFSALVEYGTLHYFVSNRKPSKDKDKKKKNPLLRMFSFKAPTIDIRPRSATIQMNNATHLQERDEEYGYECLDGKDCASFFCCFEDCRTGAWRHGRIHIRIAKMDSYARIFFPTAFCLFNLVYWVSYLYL
T1 sequence (P28472 whole entry): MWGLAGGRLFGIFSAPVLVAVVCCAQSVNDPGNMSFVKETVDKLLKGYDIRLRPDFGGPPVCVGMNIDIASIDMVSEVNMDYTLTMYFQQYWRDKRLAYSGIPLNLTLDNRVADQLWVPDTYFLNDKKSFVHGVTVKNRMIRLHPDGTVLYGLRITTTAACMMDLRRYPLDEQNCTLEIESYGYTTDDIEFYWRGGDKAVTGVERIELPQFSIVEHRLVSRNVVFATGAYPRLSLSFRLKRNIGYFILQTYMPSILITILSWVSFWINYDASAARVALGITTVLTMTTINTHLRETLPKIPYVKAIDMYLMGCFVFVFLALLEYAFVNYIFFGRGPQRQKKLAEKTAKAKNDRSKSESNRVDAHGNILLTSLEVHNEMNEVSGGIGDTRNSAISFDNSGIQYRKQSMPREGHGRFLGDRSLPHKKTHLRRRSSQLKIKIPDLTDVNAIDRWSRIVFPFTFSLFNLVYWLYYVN
T1 sequence (P34903 whole entry): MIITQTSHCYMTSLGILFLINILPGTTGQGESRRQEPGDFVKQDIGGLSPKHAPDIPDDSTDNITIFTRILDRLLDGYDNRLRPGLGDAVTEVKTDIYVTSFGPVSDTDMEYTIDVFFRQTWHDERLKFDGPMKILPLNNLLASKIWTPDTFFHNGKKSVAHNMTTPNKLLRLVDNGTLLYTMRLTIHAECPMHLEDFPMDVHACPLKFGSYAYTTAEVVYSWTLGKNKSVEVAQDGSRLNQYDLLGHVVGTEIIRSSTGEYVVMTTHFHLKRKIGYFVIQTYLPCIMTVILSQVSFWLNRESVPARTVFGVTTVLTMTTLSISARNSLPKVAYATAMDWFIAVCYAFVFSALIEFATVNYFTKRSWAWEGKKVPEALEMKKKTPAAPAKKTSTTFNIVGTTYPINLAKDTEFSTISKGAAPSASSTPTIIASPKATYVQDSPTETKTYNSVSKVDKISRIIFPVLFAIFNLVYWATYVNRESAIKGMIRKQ
How it was run: (§3)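 Stably transfected HEK293T cells expressing α1β3γ2 (n = 2) or α3β3γ2 (n = 1) GABAARs. Membrane potential was read as fluorescence changes on a FLIPR Tetra, and EC50 was derived.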

Brain = test: Drug metabolism in Sprague-Dawley rat brain assessed as (E)-8-ethynyl-6-(pyridin-2-yl)-4H-benzo[f]imidazo[1,5-a][1,4]diazepine-3-carboxylic acid formation at 10 mg/kg, po measured after 120 mins by LC-MS/MS analysis; assay type: ADME, organism-based; details: in vivo, 2 h; how it was run: as §1
Liver [4] = test: Metabolic stability in mouse liver microsomes assessed as compound remaining at 4 uM measured after 30 mins in presence of NADPH by LC-MS/MS analysis; assay type: ADME, microsome; details: 0.5 h; how it was run: as §2
[5] = Total plasma concentration in Sprague-Dawley rat at 10 mg/kg, po measured after 15 mins by LC-MS/MS analysis; assay type: ADME, organism-based; how it was run: as §1
[6] = Drug uptake in Sprague-Dawley rat brain at 10 mg/kg, po measured after 120 mins by LC-MS/MS analysis; assay type: ADME, organism-based; details: read-out: Drug uptake; how it was run: as §1
Mus musculus [7] = test: Toxicity in Swiss mouse assessed as change in motor coordination by measuring number of falls from the rotating rod at 30 mg/kg, ip administered 30 mins prior to testing measured for 2 mins by rotarod test relative to control; assay type: organism-based; details: in vivo
How it was run: (§4)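 The same mice used for marble burying were placed on a rotarod at 4 r.p.m. for 2 min. No fall was scored success, one fall partial, and two falls failure.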

[8] = Total plasma concentration in Sprague-Dawley rat at 10 mg/kg, po measured after 120 mins by LC-MS/MS analysis; assay type: ADME, organism-based; how it was run: as §1
Liver [9] = test: Metabolic stability in rat liver microsomes assessed as compound remaining at 4 uM measured after 30 mins in presence of NADPH by LC-MS/MS analysis; assay type: ADME, microsome; details: 0.5 h; how it was run: as §2
[10] = biological target: T2, GABA-A receptor; alpha-1/beta-3/gamma-2 (Homo sapiens, UniProt P14867+P18507+P28472); test: Binding affinity to human GABAA alpha1beta3gamma2 receptor expressed in HEK293 cells assessed as GABA-induced membrane potential change preincubated for 3 mins followed by addition of GABA measured after 3 mins by FLIPR assay; assay type: cell-based; how it was run: as §3
T2 sequence (P14867 whole entry): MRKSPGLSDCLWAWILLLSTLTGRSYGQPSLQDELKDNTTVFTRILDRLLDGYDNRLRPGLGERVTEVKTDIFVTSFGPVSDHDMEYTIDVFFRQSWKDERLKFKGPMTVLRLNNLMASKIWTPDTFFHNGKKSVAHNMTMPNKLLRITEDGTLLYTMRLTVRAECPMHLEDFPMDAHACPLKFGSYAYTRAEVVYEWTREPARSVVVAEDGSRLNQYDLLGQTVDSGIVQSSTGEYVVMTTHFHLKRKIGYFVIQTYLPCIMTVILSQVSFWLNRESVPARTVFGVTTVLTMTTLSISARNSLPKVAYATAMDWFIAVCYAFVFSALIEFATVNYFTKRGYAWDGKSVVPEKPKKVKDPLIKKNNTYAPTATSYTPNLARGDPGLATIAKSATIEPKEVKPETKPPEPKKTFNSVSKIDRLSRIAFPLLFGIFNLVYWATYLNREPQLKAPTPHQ
T2 sequence (P18507 whole entry): T1 sequence (P18507 whole entry)
T2 sequence (P28472 whole entry): T1 sequence (P28472 whole entry)

[11] = Total plasma concentration in Sprague-Dawley rat at 10 mg/kg, po measured after 60 mins by LC-MS/MS analysis; assay type: ADME, organism-based; how it was run: as §1
[12] = Cytotoxicity against HEK293T cells assessed as viable cells measured after 18 hrs by CellTiter-Glo assay; assay type: cell-based, HEK-293T; details: human, read-out: LD50
How it was run: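 HEK293T cells were exposed to compound for 18 h (n = 4). Viable cells were quantified with CellTiter-Glo, and LD50 was derived.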

Mus musculus [13] = test: Anxiolytic-like activity in Swiss Webster mouse marble burying model of anxiety assessed as suppression of marble burying activity at 30 mg/kg, ip administered 30 mins prior to test relative to vehicle-control; assay type: functional, organism-based
How it was run: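 Male NIH Swiss Webster mice (n = 10) received vehicle or compound at 10 or 30 mg/kg i.p. 30 min before marble burying testing. Sedation-like behaviour was noted by observation. Analysis was ANOVA with Dunnett's test vs vehicle.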

Mus musculus [14] = test: Toxicity in Swiss mouse assessed as change in motor coordination by measuring number of falls from the rotating rod at 10 mg/kg, ip administered 30 mins prior to testing measured for 2 mins by rotarod test relative to control; assay type: organism-based; details: in vivo; how it was run: as §4

SMILES | concentration at 0.5 h [1] [nM] | Stability (Liver [2]) [%] | pEC50 [3] | Drug metabolism (Brain) [nM] | Stability (Liver [4]) [%] | concentration at 0.25 h [5] [nM] | concentration at 2 h [6] [nM] | Activity (Mus musculus [7]) | concentration at 2 h [8] [nM] | Stability (Liver [9]) [%] | pEC50 [10] | concentration at 1 h [11] [nM] | CC50 at 18 h [12] [µM] | Activity (Mus musculus [13]) | Activity (Mus musculus [14])
C#Cc1ccc2c(c1)C(c1ccccn1)=NCc1c(C(=O)O)ncn1-2 | 293 | 96 | 6.33 | < 12.2 | 93 | 248 | < 12.2 | Toxic | 37.5 | 99 | < 4.70 | 161 | – | – | –
C#Cc1ccc2c(c1)C(c1ccccc1)=NCc1c(C(=O)OCC)ncn1-2 | – | 35 | – | – | 6.3 | – | – | Toxic | – | 36 | – | – | – | – | –
C#Cc1ccc2c(c1)C(c1ccccn1)=NCc1c(-c3nc(C)no3)ncn1-2 | – | 81 | 5.29 | – | 85 | – | – | Toxic | – | 93 | < 4.70 | – | > 100 | Active | Non-Toxic
C#Cc1ccc2c(c1)C(c1ccccc1)=NCc1c(-c3cnco3)ncn1-2 | – | 74 | 6.49 | – | 73 | – | – | Toxic | – | 72 | < 4.70 | – | 66.8 | Active | Toxic
C#Cc1ccc2c(c1)C(c1ccccc1F)=NCc1c(C(=O)OCC)ncn1-2 | – | 6.1 | 7.54 | – | 6.1 | – | – | Toxic | – | 0.5 | < 4.70 | – | – | – | –
[2H]C([2H])(C)OC(=O)c1ncn2c1CN=C(c1ccccn1)c1cc(C#C)ccc1-2 | < 12.2 | 95 | – | < 12.2 | 63 | < 12.2 | < 12.2 | Toxic | < 12.2 | 77 | – | < 12.2 | – | – | –
C#Cc1ccc2c(c1)C(c1ccccc1F)=NCc1c(-c3cnco3)ncn1-2 | – | 78 | 7.96 | – | 78 | – | – | Toxic | – | 68 | < 4.70 | – | 61.5 | Active | Non-Toxic
